Compound activity (PubChem BioAssay)
An excerpt weighted towards active compounds, which were near 8.7% of everything screened.
PostGolgi ctrl: growth inhibition of yeast control strain, primary screen, counter-screen for post-Golgi transport modulator project; AID 738, 2007; hit rate 5% among 98,000; inhibition, % at 10 µM; efflux-deficient yeast background strain, growth absorbance A615, 16 h
Cav32 inh: Cav3.2 calcium influx blockers – cell-based, Fluo-4 calcium fluorescence, FDSS, MLSMR library, primary screen. Voltage-dependent T-type calcium channel subunit alpha-1H (Homo sapiens), O95180. hit rate 4% among 100,000. B-score at 10 µM. AID 449739, 2010. Cav3.2-expressing cells; stronger effect = lower value;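 active = single-dose well whose peak fluorescence ratio is a statistical outlier from its plate by either plate-standardised score or position-corrected B-score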
Target sequence (O95180 whole entry, looked up): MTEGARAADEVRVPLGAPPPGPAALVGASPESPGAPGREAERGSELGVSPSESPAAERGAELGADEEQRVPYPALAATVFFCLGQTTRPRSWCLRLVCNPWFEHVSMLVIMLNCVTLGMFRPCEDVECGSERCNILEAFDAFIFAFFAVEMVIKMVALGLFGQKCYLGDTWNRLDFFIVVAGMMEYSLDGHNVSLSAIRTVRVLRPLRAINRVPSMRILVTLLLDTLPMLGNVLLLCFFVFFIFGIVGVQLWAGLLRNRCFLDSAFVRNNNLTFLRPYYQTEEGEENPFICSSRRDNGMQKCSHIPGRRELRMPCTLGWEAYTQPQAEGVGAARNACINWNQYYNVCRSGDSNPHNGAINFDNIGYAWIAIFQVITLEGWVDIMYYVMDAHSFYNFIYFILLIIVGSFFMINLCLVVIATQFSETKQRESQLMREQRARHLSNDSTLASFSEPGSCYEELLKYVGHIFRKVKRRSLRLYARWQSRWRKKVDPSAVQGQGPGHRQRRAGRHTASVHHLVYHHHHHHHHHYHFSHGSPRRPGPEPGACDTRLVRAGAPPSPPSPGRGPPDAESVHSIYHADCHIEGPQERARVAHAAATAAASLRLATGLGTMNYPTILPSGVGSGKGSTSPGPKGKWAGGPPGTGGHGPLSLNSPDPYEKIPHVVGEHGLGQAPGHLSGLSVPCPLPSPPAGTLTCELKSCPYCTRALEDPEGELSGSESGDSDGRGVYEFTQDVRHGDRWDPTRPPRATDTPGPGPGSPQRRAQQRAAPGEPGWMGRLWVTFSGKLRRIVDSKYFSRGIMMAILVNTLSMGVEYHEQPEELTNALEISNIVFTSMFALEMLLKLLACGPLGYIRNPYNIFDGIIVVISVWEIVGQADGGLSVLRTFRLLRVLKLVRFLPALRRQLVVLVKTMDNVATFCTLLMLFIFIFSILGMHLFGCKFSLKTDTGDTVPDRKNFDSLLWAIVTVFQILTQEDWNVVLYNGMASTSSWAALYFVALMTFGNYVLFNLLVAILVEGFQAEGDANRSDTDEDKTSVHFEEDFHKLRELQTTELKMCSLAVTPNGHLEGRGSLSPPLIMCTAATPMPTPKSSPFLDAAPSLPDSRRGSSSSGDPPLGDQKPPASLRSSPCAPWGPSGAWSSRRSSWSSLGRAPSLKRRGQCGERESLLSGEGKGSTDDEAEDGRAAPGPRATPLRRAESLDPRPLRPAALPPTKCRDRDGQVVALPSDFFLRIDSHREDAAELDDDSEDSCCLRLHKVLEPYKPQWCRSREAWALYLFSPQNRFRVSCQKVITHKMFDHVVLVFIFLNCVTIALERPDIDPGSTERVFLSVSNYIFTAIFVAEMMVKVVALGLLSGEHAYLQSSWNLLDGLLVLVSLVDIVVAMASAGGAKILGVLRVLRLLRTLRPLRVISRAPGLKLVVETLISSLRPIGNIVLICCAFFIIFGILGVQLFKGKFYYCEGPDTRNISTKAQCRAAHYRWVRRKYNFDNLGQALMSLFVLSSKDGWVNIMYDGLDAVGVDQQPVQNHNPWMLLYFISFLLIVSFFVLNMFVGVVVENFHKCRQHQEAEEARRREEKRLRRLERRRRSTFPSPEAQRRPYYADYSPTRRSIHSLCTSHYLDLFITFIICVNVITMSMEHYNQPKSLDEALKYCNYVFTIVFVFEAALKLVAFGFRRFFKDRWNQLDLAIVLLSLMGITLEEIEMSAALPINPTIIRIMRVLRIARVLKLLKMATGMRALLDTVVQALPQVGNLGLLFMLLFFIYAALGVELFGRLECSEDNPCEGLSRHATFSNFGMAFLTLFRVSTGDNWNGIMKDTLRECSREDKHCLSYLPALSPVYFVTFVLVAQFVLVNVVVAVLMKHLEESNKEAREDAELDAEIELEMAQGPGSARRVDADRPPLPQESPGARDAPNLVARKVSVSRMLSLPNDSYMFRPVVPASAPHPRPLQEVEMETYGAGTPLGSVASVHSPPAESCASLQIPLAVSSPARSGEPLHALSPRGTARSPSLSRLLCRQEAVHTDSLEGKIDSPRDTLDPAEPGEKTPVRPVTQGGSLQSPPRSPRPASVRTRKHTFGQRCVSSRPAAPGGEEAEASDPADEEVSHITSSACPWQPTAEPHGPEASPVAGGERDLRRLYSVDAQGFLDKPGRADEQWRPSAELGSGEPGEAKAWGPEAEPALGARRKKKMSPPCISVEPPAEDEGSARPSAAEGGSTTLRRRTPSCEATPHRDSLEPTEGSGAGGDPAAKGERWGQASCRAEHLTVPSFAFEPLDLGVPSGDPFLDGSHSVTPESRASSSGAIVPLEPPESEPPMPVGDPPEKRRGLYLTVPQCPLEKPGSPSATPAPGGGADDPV
tolC growth inh: growth inhibitors of E. coli tolC mutant, primary screen, strain BW25113 ΔtolC::kan, 384-well. OD615. growth inhibition, % at 10 µM (by protocol). hit rate 2.2% among 65,000. AID 573, 2007;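 active = growth inhibition at or above a cutoff equal to the mean over every tested compound plus 3 SD, cut at about 60% in these data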;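 also: growth measured after 20 h incubation at 37 °C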
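Material: E. coli BW25113 ΔtolC::kan, tolC deletion mutant strain. Measure: percent growth inhibition. Schedule: 37 °C, 20 h exposure. Doses: single-point testing at 10 µM. Signal: A615 absorbance measurement. Buffer or medium: kanamycin-containing LB broth (50 µg/mL).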
PTK2B oligo ant: antagonists of Pyk2 self-association, primary screen, Q293 cells, FERM NanoBiT luminescence, HTS; AID 1347419, 2020; hit rate 0.83% among 99,000; z-score (the deposit names both 25 µM and 10 µM); stronger effect = lower value;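 active = Z-score of -3 or lower, scaled per plate to the spread of control and sample wells; inactive = z-score above -3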;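 also: negative z-score means lost luminescence so less FERM oligomerization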
Ecoli WT expand: growth inhibitors of wild-type E. coli, primary screen, strain BW25113, expanded library, OD600 | hit rate 0.15% among 98,000 | OD600 absorbance | growth inhibition, % at 100 µM;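 active = growth inhibition above about 50% at one test dose, limit read from the data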;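 also: growth measured after 20 h incubation at 37 °C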
PostGolgi yeast: phenotypic screen on post-Golgi transport, primary screen; AID 739, 2007; post-Golgi transport phenotypic cell assay; inhibition, % at 10 µM; hit rate 0.9% among 98,000;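 also: yeast cells grown in 1536-well plates; yeast grown about 18 h at 30C before absorbance read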
Hits are given with their value; 0 = inactive; - = no result given. Rule as the data show it, unless noted: active = inhibition above about 30%; inactive = the rest.

SMILES	PostGolgi ctrl	Cav32 inh	tolC growth inh	PTK2B oligo ant	Ecoli WT expand	PostGolgi yeast
NC1=NC(c2cn(-c3ccccc3)nc2-c2cccs2)n2c(nc3ccccc32)N1 (configuration not stated)	0	-	100	0	0	0
O=c1[nH]nc(Cc2ccc(Cl)cc2Cl)c2ccccc12	46.9	0	-	0	0	0
CCOc1ccc2nc(NCCNC(=O)Nc3ccccc3)c(C#N)cc2c1	0	0	0	0	0	0
O=S(=O)(Nc1nc2ccccc2nc1NCc1ccco1)c1cccs1	0	0	81.5	0	0	0
NC(=O)Nc1ccc2c(c1)OCCO2	0	0	-	0	0	0
O=C(Nc1nnc(-c2ccc(Cl)cc2)o1)Nc1ccccc1Cl	0	0	-	0	0	0
COc1ccc(-n2c(-c3cccc(OC)c3)nc(=S)c3c2CCCC3)cc1	0	0	-	0	0	0
CCOC(=O)Cc1c(C)nc2cc(-c3ccc(Cl)cc3)[nH]n2c1=O	0	0	0	0	0	0
COc1cc(/C=C(\C#N)C(=O)Nc2ccc(SC(F)F)cc2)cc(OC)c1OC	0	0	-	0	0	0
CCN(CC)S(=O)(=O)c1cccc(-c2nnc(SCC(=O)NC3CCCCCCC3)n2N)c1	0	0	-	0	0	0
CN(CC(=O)Nc1ccc(C#N)cc1)Cc1ccc(Cl)cc1Cl	40.9	-4.2	-	0	0	0
CC1CCC(NC(=O)c2ccc3c(c2)S(=O)(=O)c2ccccc2C3=O)CC1 (configuration not stated)	-	0	-	-	-	-
COc1ccc(CCCc2nnc(SCC(=O)Nc3cccc(C)c3)o2)cc1	0	0	-	0	0	0
CC(C)(C)CC(C)(C)NCC(O)COc1ccc2c(c1)CCC2 (configuration not stated)	-	-8.3	-	0	-	-
O=C(C1CCCN(S(=O)(=O)c2ccccc2)C1)N1CCCc2ccccc21 (configuration not stated)	36	0	0	0	0	0
Cc1c(Cl)c([N+](=O)[O-])nn1CC(=O)NC(C)C1CC2CCC1C2 (configuration not stated)	0	-8.2	-	0	0	0
Cn1c(C(=O)Nc2ccc3c(c2)OCCO3)cc2sccc21	0	0	0	0	0	0
O=C(Nc1ccc2c(c1)OCCO2)c1cc2sccc2n1Cc1ccc(F)cc1	53	0	-	-3.1	0	0
O=C(COc1ccc(Br)cc1)N1CCN(c2ccccc2)CC1	0	-3.32	-	0	0	0
c1ccc(-c2ccc(OCCCn3cncn3)cc2)cc1	89.2	0	0	0	0	97.4
CCCCCCc1cc2cc(-c3nnc(-c4ccccc4OC)o3)c(=O)oc2cc1O	0	-4.2	-	-3.1	0	0
CCN(N=O)[C@@H](Cc1ccccc1)CN(N=O)[C@@H](Cc1ccccc1)CN(C)N=O	-	0	-	-	-	-
N#CCCn1cc(/C=N/O)c(-c2ccc(Cl)cc2)n1	0	0	-	-3.5	0	0
O=C(c1ccccc1C(=O)N1CCN(c2ccccc2F)CC1)N1CCN(c2ccccc2F)CC1	0	-3.9	0	0	0	0
COc1ccc(/C=N\NC(=O)C2=NNC(=O)C2C)cc1 (configuration not stated)	0	0	-	0	0	0
SMILES	PostGolgi ctrl	Cav32 inh	tolC growth inh	PTK2B oligo ant	Ecoli WT expand	PostGolgi yeast
CCn1cc(C(C)NC(=O)COc2ccc(Cl)cc2C)c(C)n1 (configuration not stated)	0	0	0	0	0	0
N#CCCn1cc(/C=N/O)c(-c2ccc(-c3ccccc3)cc2)n1	0	0	0	-4.1	0	0
O=C(C1CCN(S(=O)(=O)c2ccc(Br)s2)CC1)N1CCc2ccccc21	52	0	0	0	0	0
NCCCC[C@H]1CNC(=O)C(=O)N1CCC12CC3CC(CC(C3)C1)C2	-	0	-	-	-	-
O=C(c1ccc(COc2ccccc2Cl)o1)N1CCCC1	0	0	-	0	0	0
Clc1ccc(-c2noc(CSc3nnc(Cc4cccs4)n3-c3ccccc3)n2)cc1	0	-5.67	-	-	0	0
Cc1ccc(OCC(=O)N2CCN(C(=O)CCC3CCCC3)CC2)cc1	0	0	0	0	0	0
O=C(Nc1nc2c(s1)CCCC2)c1cccs1	0	0	0	0	0	0
CC(O)C1CCC2C3CC[C@H]4CC(O)CCC4(C)C3CC3(OCCO3)C12C (some centres not stated)	33	0	-	0	0	0
